Activity calls are given as the source filed them. The rule behind the calls is not given here.
Tests used:
[1] = Antiproliferative activity against human HT1080 cells assessed as cell growth inhibition after 48 hrs by sulforhodamine B assay; assay type: functional, cell-based; conditions: HT-1080, 48 h
M21 [2] = assay: Antiproliferative activity against human M21 cells assessed as cell growth inhibition after 48 hrs by sulforhodamine B assay; assay type: functional, cell-based; conditions: M21, 48 h
How it was run: (§1)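 NCI-style SRB screen with minor changes. Cells seeded per well in DMEM with 5% FBS: HT-29 4.0 x 10^3, M21 3.0 x 10^3, MCF-7 2.5 x 10^3, HT-1080 2.5 x 10^3. After 24 h, serially diluted drug was added at 50 µM to 1 nM final, DMSO <0.5%, for 48 h. Fixed with cold TCA, stained with SRB, read at 530–568 nm against plates fixed on treatment day. At least two experiments in triplicate, CV <10%.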

HT-29 = assay: Antiproliferative activity against human HT-29 cells assessed as cell growth inhibition after 48 hrs by sulforhodamine B assay; assay type: functional, cell-based; conditions: HT-29, 48 h; how it was run: as §1
MCF7 = assay: Antiproliferative activity against human MCF7 cells assessed as cell growth inhibition after 48 hrs by sulforhodamine B assay; assay type: functional, cell-based; conditions: MCF7, 48 h; how it was run: as §1
[3] = molecular target: T1, Tubulin beta (Homo sapiens) (UniProt P68371+Q9H4B7+Q13509+P04350+Q3ZCM7+P07437+Q13885+Q9BVA1+Q9BUF5+A6NNZ2); assay: Inhibition of N,N-ethylene-bis(iodoacetamide) binding to Tubulin beta colchicines-binding site in human M21 cells assessed as adduct formation at 100000 nM by Western blot analysis; assay type: cell-based
M21 [4] = assay: Induction of cell cycle arrest in human M21 cells assessed as cells accumulation at G2/M phase at 24 nM after 24 hrs by flow cytometry (reference value: 22.1%); assay type: functional
M21 [5] = assay: Induction of cell cycle arrest in human M21 cells assessed as cells accumulation at G0/G1 phase at 24 nM after 24 hrs by flow cytometry (reference value: 54.5%); assay type: functional
M21 [6] = assay: Induction of cell cycle arrest in human M21 cells assessed as cells accumulation at subG1 phase at 24 nM after 24 hrs by flow cytometry (reference value: 1.2%); assay type: functional
M21 [7] = assay: Induction of microtubule depolymerization and cytoskeleton disruption in human M21 cells at 24 nM after 24 hrs by immunofluorescence assay; assay type: functional, cell-based
M21 [8] = assay: Induction of cell cycle arrest in human M21 cells assessed as cells accumulation at S phase at 24 nM after 24 hrs by flow cytometry (reference value: 22.2%); assay type: functional
[9] = molecular target: T1, Tubulin beta (Homo sapiens); assay: Binding affinity to Tubulin beta in human M21 cells assessed as tubulin acylation at 8200 nM after 24 hrs by electrophoretic mobility shift assay
M21 [10] = assay: Induction of cell cycle arrest in human M21 cells assessed as cells accumulation at G0/G1 phase at 4100 nM after 24 hrs by flow cytometry (reference value: 54.5%); assay type: functional
M21 [11] = assay: Induction of cell cycle arrest in human M21 cells assessed as cells accumulation at subG1 phase at 4100 nM after 24 hrs by flow cytometry (reference value: 1.2%); assay type: functional
M21 [12] = assay: Induction of cell cycle arrest in human M21 cells assessed as cells accumulation at S phase at 4100 nM after 24 hrs by flow cytometry (reference value: 22.2%); assay type: functional
M21 [13] = assay: Induction of cell cycle arrest in human M21 cells assessed as cells accumulation at G2/M phase at 4100 nM after 24 hrs by flow cytometry (reference value: 22.1%); assay type: functional
M21 [14] = assay: Induction of microtubule depolymerization and cytoskeleton disruption in human M21 cells at 4100 nM after 16 hrs by immunofluorescence assay
M21 [15] = assay: Induction of cell cycle arrest in human M21 cells assessed as cells accumulation at G2/M phase at 760 nM after 24 hrs by flow cytometry (reference value: 22.1%); assay type: functional
M21 [16] = assay: Induction of cell cycle arrest in human M21 cells assessed as cells accumulation at subG1 phase at 760 nM after 24 hrs by flow cytometry (reference value: 1.2%); assay type: functional
[17] = molecular target: T1, Tubulin beta (Homo sapiens); assay: Binding affinity to Tubulin beta in human M21 cells assessed as tubulin acylation at 1500 nM after 24 hrs by electrophoretic mobility shift assay; assay type: cell-based
[18] = molecular target: T1, Tubulin beta (Homo sapiens); assay: Binding affinity to Tubulin beta in human M21 cells assessed as tubulin acylation at 3100 nM after 24 hrs by electrophoretic mobility shift assay; assay type: cell-based
M21 [19] = assay: Induction of microtubule depolymerization and cytoskeleton disruption in human M21 cells at 760 nM after 16 hrs by immunofluorescence assay
M21 [20] = assay: Induction of cell cycle arrest in human M21 cells assessed as cells accumulation at G0/G1 phase at 760 nM after 24 hrs by flow cytometry (reference value: 54.5%); assay type: functional
M21 [21] = assay: Induction of cell cycle arrest in human M21 cells assessed as cells accumulation at S phase at 760 nM after 24 hrs by flow cytometry (reference value: 22.2%); assay type: functional
M21 [22] = assay: Induction of cell cycle arrest in human M21 cells assessed as cells accumulation at G2/M phase at 3100 nM after 24 hrs by flow cytometry (reference value: 22.1%); assay type: functional
M21 [23] = assay: Induction of cell cycle arrest in human M21 cells assessed as cells accumulation at subG1 phase at 3100 nM after 24 hrs by flow cytometry (reference value: 1.2%); assay type: functional
M21 [24] = assay: Induction of cell cycle arrest in human M21 cells assessed as cells accumulation at G0/G1 phase at 3100 nM after 24 hrs by flow cytometry (reference value: 54.5%); assay type: functional
M21 [25] = assay: Induction of microtubule depolymerization and cytoskeleton disruption in human M21 cells at 3100 nM after 16 hrs by immunofluorescence assay
M21 [26] = assay: Induction of cell cycle arrest in human M21 cells assessed as cells accumulation at S phase at 3100 nM after 24 hrs by flow cytometry (reference value: 22.2%); assay type: functional

Structure (SMILES)	IC50 [1]	IC50 (M21 [2])	IC50 (HT-29)	IC50 (MCF7)	further results
O=C1NCCN1c1ccc(/C=C/c2cccc(Cl)c2)cc1	> 20 µM	19 µM	17 µM	20 µM	–
COc1cc(/C=C/c2ccc(N3CCNC3=O)cc2)cc(OC)c1OC	0.4 µM	0.55 µM	0.37 µM	0.54 µM	inhibition [3]: Active
Cc1cc(C)cc(/C=C/c2ccc(NC(=O)NCCCl)cc2)c1	> 20 µM	> 20 µM	11 µM	19 µM	–
CCNC(=O)Nc1ccc(/C=C\c2cc(C)cc(C)c2)cc1	15 µM	16 µM	11 µM	17 µM	–
COc1cc2c(c(OC)c1OC)-c1ccc(OC)c(=O)cc1[C@@H](NC(C)=O)CC2 [COLCHICINE]	–	–	–	–	Activity (M21 [4]): 57.9%; Activity (M21 [5]): 27.9%; Activity (M21 [6]): 2.4%; Activity (M21 [7]): Active; Activity (M21 [8]): 11.8%
O=C(NCCCl)Nc1ccc(/C=C/c2cccc(Cl)c2)cc1	> 20 µM	> 20 µM	12 µM	20 µM	–
COc1cc(/C=C\c2ccc(NC(=O)NCCCl)cc2)cc(OC)c1OC	1.4 µM	0.95 µM	0.68 µM	1.4 µM	Activity [9]: Active; Activity (M21 [10]): 3.9%; Activity (M21 [11]): 4.8%; Activity (M21 [12]): 5.8%; Activity (M21 [13]): 85.5%; Activity (M21 [14]): Active
COc1cc(/C=C/c2ccc(NC(=O)NCCCl)cc2)cc(OC)c1OC	> 20 µM	> 20 µM	9.5 µM	20 µM	–
O=C(NCCCl)Nc1ccc(/C=C\c2cccc(Cl)c2)cc1	0.17 µM	0.17 µM	0.13 µM	0.2 µM	Activity (M21 [15]): 92%; Activity (M21 [16]): 2.2%; Activity [17]: Active; Activity [18]: Active; Activity (M21 [19]): Active; Activity (M21 [20]): 2.1%; Activity (M21 [21]): 3.7%
Cc1cc(C)cc(/C=C\c2ccc(NC(=O)NCCCl)cc2)c1	0.7 µM	0.71 µM	0.51 µM	0.86 µM	Activity (M21 [22]): 68.6%; Activity (M21 [23]): 12.5%; Activity [17]: Active; Activity (M21 [24]): 5.7%; Activity [18]: Active; Activity (M21 [25]): Active; Activity (M21 [26]): 13.2%

Reference: ChEMBL document CHEMBL3588763, “Styryl-N-phenyl-N'-(2-chloroethyl)ureas and styrylphenylimidazolidin-2-ones as new potent microtubule-disrupting agents using combretastatin A-4 as model” (Eur J Med Chem, 2015)
